In ChEMBL document CHEMBL1138217, “Rapid discovery and structure-activity profiling of novel inhibitors of human immunodeficiency virus type 1 protease enabled by the copper(I)-catalyzed synthesis of 1,2,3-triazoles and their further functionalization” (J Med Chem, 2006) one finds IC50, Ki and inhibition data, which are given here for 14 molecules.

In assay [1] the target is Human immunodeficiency virus type 1 protease (Human immunodeficiency virus 1, UniProt Q72874). The experiment in a line: Inhibition of HIV1 protease. The method in brief:
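HIV-1 protease (SF-2-WTQ7K-Pr construct for the isolated inhibitors) at 20 µg/mL with 50 µM fluorogenic substrate Abz-Thr-Ile-Nle/Phe-(p-NO2)Gln-Arg-NH2, in 0.1 M MES, 0.2 M NaCl, pH 5.25, 5% (v/v) glycerol. Crude mixtures were screened at 5 µM as percent inhibition.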

The target in assay [2] is Human immunodeficiency virus type 1 protease (Human immunodeficiency virus 1) (UniProt Q72874). The experiment in a line: Inhibition of HIV1 protease at 5 uM. The method in brief:
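Crude click-reaction DMSO mixtures (azide-alkyne, CuSO4 with copper turning, 1:1 tBuOH/H2O, 50 °C, 5 days) diluted to 5 µM in 0.1 M MES, 0.2 M NaCl, pH 5.25, 5% glycerol; HIV-1 protease 20 µg/mL plus fluorogenic substrate 50 µM added; fluorescence read directly in microplate; percent inhibition; TL-3 100 nM positive control.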

Consider `Cc1ccc(C)c(N2CCN(Cc3cn([C@@H](Cc4ccccc4)[C@H](Cc4ccccc4)NC(=O)OC4CCCC4)nn3)CC2)c1`, for which, in assay [1], the IC50 – broadly, the concentration needed to halve the response being measured – is > 25000 nM; the inhibition constant Ki (in general, the dissociation constant of the complex between target and ligand, obtained from inhibition or displacement) amounted to 32 nM. The inhibition (commonly the percentage by which the read-out fell short of the control) in assay [2] worked out at 94%.
`Cc1ccc(C)c(N2CCN(Cc3nnn([C@@H](Cc4ccccc4)[C@H](Cc4ccccc4)NC(=O)OC4CCCC4)c3[C@H](C)O)CC2)c1` showed a Ki in assay [1] of 10 nM.
`Cc1ccc(Cl)cc1N1CCN(Cc2cn([C@@H](Cc3ccccc3)[C@H](Cc3ccccc3)NC(=O)OC3CCCC3)nn2)CC1` registered a Ki in assay [1] of 23 nM. This molecule displayed an inhibition in assay [2] of 94%.
Turning to `CC(C)(C)OC(=O)N[C@@H](Cc1ccccc1)[C@H](Cc1ccccc1)N=[N+]=[N-]`, the Ki in assay [1] amounted to 31000 nM.
As for `O=C(N[C@@H](Cc1ccccc1)[C@H](Cc1ccccc1)n1cc(CN2CCN(c3cccc(C(F)(F)F)c3)CC2)nn1)OC1CCCC1` (stereo in doubt; (S,S)-7d), the affinity in assay [1] corresponds to a Ki of 98 nM.
In assay [1], `CC[C@@H](O)c1c(CN2CCN(c3cc(C)ccc3C)CC2)nnn1[C@@H](Cc1ccccc1)[C@H](Cc1ccccc1)NC(=O)OC1CCCC1` returned a Ki of 42 nM. Against the preceding molecule, the Ki is about 2.3-fold lower.
On the same count and under the same terms, to `Cc1ccc(Cl)cc1N1CCN(Cc2nnn([C@@H](Cc3ccccc3)[C@H](Cc3ccccc3)NC(=O)OC3CCCC3)c2[C@H](C)O)CC1` belongs 21 nM.
Molecule `CC(C)C[C@H](NC(=O)OC1CCCC1)[C@H](Cc1ccccc1)n1cc(CN2CCN(c3cccc(C(F)(F)F)c3)CC2)nn1` yielded a Ki in assay [1] of 86 nM. This molecule displayed an inhibition in assay [2] of 50%.
In the case of `Cc1ccc(Cl)cc1N1CCN(Cc2nnn([C@@H](Cc3ccccc3)[C@H](Cc3ccccc3)NC(=O)OC3CCCC3)c2[C@@H](C)O)CC1`, in assay [1], the Ki amounted to 28 nM.
The same measure, in the same setting: to `Cc1ccc(Cl)cc1N1CCN(Cc2nnn([C@@H](Cc3ccccc3)[C@H](Cc3ccccc3)NC(=O)OC3CCCC3)c2CO)CC1` belongs 8 nM.
Regarding `CC[C@H](O)c1c(CN2CCN(c3cc(C)ccc3C)CC2)nnn1[C@@H](Cc1ccccc1)[C@H](Cc1ccccc1)NC(=O)OC1CCCC1`, the affinity in assay [1] corresponds to a Ki of 27 nM.
The same measure, in the same setting: the value for `Cc1ccc(C)c(N2CCN(Cc3nnn([C@@H](Cc4ccccc4)[C@H](Cc4ccccc4)NC(=O)OC4CCCC4)c3[Si](C)(C)C)CC2)c1` was > 2500 nM.
Consider `Cc1ccc(Cl)cc1N1CCN(Cc2cn([C@@H](Cc3ccccc3)[C@H](Cc3ccccc3)NC(=O)CC3CCCC3)nn2)CC1`, for which the Ki in assay [1] was > 2500 nM. Also, in assay [2], the inhibition was 28%.
Taken in the same sequence, the figures for `Cc1ccc(Cl)cc1N1CCN(Cc2cn([C@@H](Cc3ccccc3)[C@H](Cc3ccccc3)NC(=O)O[C@@H]3CCOC3)nn2)CC1` were 83 nM and 71%.
